The values below come from ChEMBL document CHEMBL2163192, “N,N-Dimethyl-[9-(arylsulfonyl)-2,3,4,9-tetrahydro-1H-carbazol-3-yl]amines as novel, potent and selective 5-HT₆ receptor antagonists” (Bioorg Med Chem Lett, 2012).

Activity calls are given as the source filed them. The calls are words filed in the database; no cut-off is given here.

Data set [1] addresses Sodium-dependent dopamine transporter (Homo sapiens) (UniProt Q01959). Put plainly: Inhibition of DAT at 10 uM. The method in brief:
(§1)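 In-house selectivity panel of related receptors and transporters; each compound tested at 1 μM and 10 μM; percent inhibition determined in duplicate and the mean of the two reported.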

The target in data set [2] is T1, Alpha-1B adrenergic receptor (Homo sapiens) (UniProt P35368).
T1 sequence (whole entry): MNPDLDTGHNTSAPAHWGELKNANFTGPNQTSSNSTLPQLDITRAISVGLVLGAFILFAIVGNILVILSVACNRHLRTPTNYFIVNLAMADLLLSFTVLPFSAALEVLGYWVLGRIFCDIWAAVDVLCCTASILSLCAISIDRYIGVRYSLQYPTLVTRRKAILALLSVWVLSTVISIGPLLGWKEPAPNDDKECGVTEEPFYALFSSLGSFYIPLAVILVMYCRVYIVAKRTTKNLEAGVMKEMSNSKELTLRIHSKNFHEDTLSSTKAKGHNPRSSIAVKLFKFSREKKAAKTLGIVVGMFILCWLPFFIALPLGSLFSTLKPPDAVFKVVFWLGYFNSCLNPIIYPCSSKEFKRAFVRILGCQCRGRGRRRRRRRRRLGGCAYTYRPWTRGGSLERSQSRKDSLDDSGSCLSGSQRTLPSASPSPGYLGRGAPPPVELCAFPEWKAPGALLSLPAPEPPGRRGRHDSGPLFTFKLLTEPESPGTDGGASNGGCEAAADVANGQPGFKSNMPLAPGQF
Put plainly: Inhibition of alpha1B adrenergic receptor at 1 uM. The method in brief: as §1

A short description of data set [3]: Half life in Wistar rat at 10 mg/kg, po. The format is ADME, organism-based. Also on record: dose 10 mg/kg, route oral. The note with it: in vivo. The method, boiled down: (§2)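 Fasted male Wistar rats, n=3, given 10 mg/kg orally in water for injection (10 mL/kg); plasma Cmax, half-life, Vd and clearance derived, with bioavailability from comparison against the 10 mg/kg iv arm.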

Data set [4] addresses Histamine H4 receptor (Homo sapiens) (UniProt Q9H3N8). Put plainly: Inhibition of histamine H4 receptor at 1 uM. The method, boiled down:
as §1

Data set [5] concerns the target T2, 5-hydroxytryptamine receptor 1A (Homo sapiens) (UniProt P08908).
T2 sequence (whole entry): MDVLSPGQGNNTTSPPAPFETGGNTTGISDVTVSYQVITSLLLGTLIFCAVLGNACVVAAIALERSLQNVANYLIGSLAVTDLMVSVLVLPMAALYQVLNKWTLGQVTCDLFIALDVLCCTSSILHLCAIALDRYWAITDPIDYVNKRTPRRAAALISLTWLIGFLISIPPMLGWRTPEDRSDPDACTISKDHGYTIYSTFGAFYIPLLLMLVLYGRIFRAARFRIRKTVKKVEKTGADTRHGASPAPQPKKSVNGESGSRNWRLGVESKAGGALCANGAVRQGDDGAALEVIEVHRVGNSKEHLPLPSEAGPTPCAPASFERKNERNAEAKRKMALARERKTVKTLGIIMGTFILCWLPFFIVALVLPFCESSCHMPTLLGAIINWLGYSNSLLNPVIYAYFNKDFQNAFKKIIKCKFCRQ
Put plainly: Inhibition of 5-HT1A receptor at 1 uM. The method, boiled down:
as §1

Data set [6] is described as follows: Volume of distribution in Wistar rat at 10 mg/kg, iv. As to conditions: in vivo. The format is ADME, organism-based. Also on record: dose 10 mg/kg, route intravenous. The method, boiled down: (§3)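 Fasted male Wistar rats, n=3, single 10 mg/kg intravenous dose in water for injection (2 mL/kg); plasma concentration–time profile used for Cmax, AUC, half-life, Vd and clearance.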

A short description of data set [7]: Cmax in Wistar rat at 10 mg/kg, po. As to conditions: in vivo. Also on record: dose 10 mg/kg, route oral. The format is ADME, organism-based. The method, boiled down:
as §2

The next data set deals with CYP2D6 (Homo sapiens, UniProt P10635). Put plainly: Inhibition of human CYP2D6 at 3 uM. The format is ADME. The method in brief: (§4)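 Isoform-selective inhibition assays using heterologously expressed human CYP enzymes; compounds tested at 3 μM; percent inhibition reported.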
CYP2D6, sequence (P10635 whole entry, canonical isoform): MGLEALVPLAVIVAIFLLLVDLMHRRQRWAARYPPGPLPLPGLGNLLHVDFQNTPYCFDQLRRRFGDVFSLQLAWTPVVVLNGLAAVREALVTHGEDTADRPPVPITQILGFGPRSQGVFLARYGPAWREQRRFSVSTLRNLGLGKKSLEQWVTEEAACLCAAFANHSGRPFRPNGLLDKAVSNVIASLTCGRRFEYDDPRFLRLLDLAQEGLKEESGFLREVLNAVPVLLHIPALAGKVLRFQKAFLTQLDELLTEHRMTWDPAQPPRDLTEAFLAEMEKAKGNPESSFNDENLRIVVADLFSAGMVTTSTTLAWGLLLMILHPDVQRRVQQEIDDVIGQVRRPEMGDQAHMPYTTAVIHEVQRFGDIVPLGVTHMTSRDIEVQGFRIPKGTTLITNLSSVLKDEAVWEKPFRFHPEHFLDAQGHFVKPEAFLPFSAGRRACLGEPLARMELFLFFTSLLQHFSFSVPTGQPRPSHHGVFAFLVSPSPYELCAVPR
Data set [8] concerns the target Histamine H4 receptor (Homo sapiens) (UniProt Q9H3N8). Put plainly: Inhibition of histamine H4 receptor at 10 uM. The method in brief:
as §1

Data set [9] in a line: Clearance in Wistar rat at 10 mg/kg, po. Also on record: dose 10 mg/kg, route oral. The note with it: in vivo. The format is ADME, organism-based. The method in brief: as §2
The nature of data set [10]: AUC in Wistar rat at 10 mg/kg, po. The note with it: plasma. The format is ADME, organism-based. Also on record: dose 10 mg/kg, route oral. The method in brief: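 Fasted male Wistar rats (n = 3) received a single oral dose of 10 mg/kg in water for injection. AUC is given in ng.hr/mL as part of a pharmacokinetic profile that also includes Cmax, t1/2, Vd and clearance, and uses an i.v. 10 mg/kg arm to derive oral bioavailability.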

Data set [11] has as its target Sodium-dependent dopamine transporter (Homo sapiens) (UniProt Q01959). Put plainly: Inhibition of DAT at 1 uM. The method, boiled down: as §1
The nature of data set [12]: AUC in Wistar rat at 10 mg/kg, iv. The format is ADME, organism-based. Also on record: dose 10 mg/kg, route intravenous. As to conditions: plasma. The method in brief:
as §3

Data set [13] is described as follows: Cmax in Wistar rat at 10 mg/kg, iv. The format is ADME, organism-based. Also on record: dose 10 mg/kg, route intravenous. As to conditions: in vivo. The method, boiled down:
as §3

Data set [14] deals with D(2) dopamine receptor (Homo sapiens) (UniProt P14416). Nature of the data set: Inhibition of dopamine D2 receptor at 1 uM. The method, boiled down: as §1
D(2) dopamine receptor (Homo sapiens), sequence (P14416 whole entry): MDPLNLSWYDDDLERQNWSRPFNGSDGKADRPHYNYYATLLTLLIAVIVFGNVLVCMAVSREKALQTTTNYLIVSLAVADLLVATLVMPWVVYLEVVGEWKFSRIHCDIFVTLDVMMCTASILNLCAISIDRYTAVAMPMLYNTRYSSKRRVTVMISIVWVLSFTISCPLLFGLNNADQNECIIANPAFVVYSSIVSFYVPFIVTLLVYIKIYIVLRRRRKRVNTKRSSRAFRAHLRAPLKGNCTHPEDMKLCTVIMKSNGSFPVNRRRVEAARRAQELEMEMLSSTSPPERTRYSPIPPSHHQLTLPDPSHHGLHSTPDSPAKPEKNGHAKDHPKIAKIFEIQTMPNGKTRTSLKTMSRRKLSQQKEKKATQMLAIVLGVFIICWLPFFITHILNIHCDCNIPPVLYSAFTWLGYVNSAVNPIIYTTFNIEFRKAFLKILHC
The target in data set [15] is 5-hydroxytryptamine receptor 2A (Homo sapiens) (UniProt P28223). Put plainly: Inhibition of 5-HT2A receptor at 10 uM. The method in brief: as §1
5-hydroxytryptamine receptor 2A (Homo sapiens), sequence (P28223 whole entry): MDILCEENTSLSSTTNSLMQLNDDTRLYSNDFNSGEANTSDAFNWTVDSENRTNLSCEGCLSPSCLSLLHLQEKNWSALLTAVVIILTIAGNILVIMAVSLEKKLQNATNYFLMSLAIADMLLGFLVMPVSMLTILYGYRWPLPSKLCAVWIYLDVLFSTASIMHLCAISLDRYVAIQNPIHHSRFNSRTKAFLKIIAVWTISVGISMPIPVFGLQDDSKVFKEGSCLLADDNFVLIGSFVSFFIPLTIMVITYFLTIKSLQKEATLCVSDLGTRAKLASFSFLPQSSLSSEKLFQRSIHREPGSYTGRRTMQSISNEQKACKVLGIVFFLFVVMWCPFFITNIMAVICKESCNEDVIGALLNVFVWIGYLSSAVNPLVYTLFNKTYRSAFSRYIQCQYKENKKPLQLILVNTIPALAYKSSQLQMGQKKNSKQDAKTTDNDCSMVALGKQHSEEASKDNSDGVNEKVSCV
A short description of data set [16]: Ratio of drug level in brain to plasma in Wistar rat at 10 mg/kg, po. The format is ADME, organism-based. Also on record: dose 10 mg/kg, route oral. The note with it: read-out: BPR.
Data set [17] concerns the target T1, Alpha-1B adrenergic receptor (Homo sapiens). Nature of the data set: Inhibition of alpha1B adrenergic receptor at 10 uM. The method, boiled down:
as §1

Data set [18] is described as follows: Drug metabolism in human liver microsomes. The format is ADME, Microsome. As to conditions: read-out: Drug metabolism. (Microsomes from liver hold many membrane-bound enzymes, among them those of drug oxidation.)
Another data set has as its target CYP2C19 (Homo sapiens, UniProt P33261). Put plainly: Inhibition of human CYP2C19 at 3 uM. The format is ADME. The method, boiled down:
as §4

Data set [19] in a line: Oral bioavailability in Wistar rat at 10 mg/kg. The format is ADME, organism-based. As to conditions: in vivo. The method, boiled down: as §2
Data set [20] concerns the target T2, 5-hydroxytryptamine receptor 1A (Homo sapiens). Put plainly: Inhibition of 5-HT1A receptor at 10 uM. The method in brief:
as §1

Data set [21] can be described thus: Clearance in Wistar rat at 10 mg/kg, iv. The format is ADME, organism-based. Also on record: dose 10 mg/kg, route intravenous. As to conditions: in vivo. The method, boiled down:
as §3

The target of data set [22] is Sodium-dependent serotonin transporter (Homo sapiens) (UniProt P31645). Nature of the data set: Inhibition of SERT at 10 uM. The method, boiled down:
as §1

The next data set addresses CYP3A4 (Homo sapiens, UniProt P08684). Put plainly: Inhibition of human CYP3A4 at 3 uM. The format is ADME. The method, boiled down:
as §4

Data set [23] deals with Histamine H3 receptor (Homo sapiens) (UniProt Q9Y5N1). Put plainly: Inhibition of histamine H3 receptor at 1 uM. The method in brief:
as §1

A short description of data set [24]: Half life in Wistar rat at 10 mg/kg, iv. The format is ADME, organism-based. Also on record: dose 10 mg/kg, route intravenous. As to conditions: in vivo. The method in brief: as §3
For data set [25], the target named is Histamine H3 receptor (Homo sapiens) (UniProt Q9Y5N1). Nature of the data set: Inhibition of histamine H3 receptor at 10 uM. The method, boiled down: as §1
Histamine H3 receptor (Homo sapiens), sequence (Q9Y5N1 whole entry): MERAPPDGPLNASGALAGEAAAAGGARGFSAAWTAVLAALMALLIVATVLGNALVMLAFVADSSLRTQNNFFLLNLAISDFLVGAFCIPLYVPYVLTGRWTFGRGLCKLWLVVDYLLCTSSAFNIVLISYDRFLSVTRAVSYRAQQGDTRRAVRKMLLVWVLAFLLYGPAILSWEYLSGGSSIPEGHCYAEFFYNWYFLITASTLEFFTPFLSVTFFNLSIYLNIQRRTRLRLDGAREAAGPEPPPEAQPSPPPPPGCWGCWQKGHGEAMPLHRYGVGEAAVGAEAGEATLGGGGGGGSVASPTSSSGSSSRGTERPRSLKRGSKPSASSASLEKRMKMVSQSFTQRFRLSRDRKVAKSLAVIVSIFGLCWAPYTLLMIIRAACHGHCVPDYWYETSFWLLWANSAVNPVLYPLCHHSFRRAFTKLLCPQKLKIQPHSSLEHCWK
The target in data set [26] is Sodium-dependent serotonin transporter (Homo sapiens) (UniProt P31645). Put plainly: Inhibition of SERT at 1 uM. The method, boiled down:
as §1

Data set [27] has as its system Rattus norvegicus. Nature of the data set: Volume of distribution in Wistar rat at 10 mg/kg, po. Also on record: dose 10 mg/kg, route oral. As to conditions: in vivo. The format is ADME, organism-based. The method, boiled down:
as §2

Data set [28] deals with 5-hydroxytryptamine receptor 2A (Homo sapiens) (UniProt P28223). Nature of the data set: Inhibition of 5-HT2A receptor at 1 uM. The method, boiled down: as §1
A short description of data set [29]: Drug metabolism in rat liver microsomes. The format is ADME, Microsome. As to conditions: read-out: Drug metabolism.
In data set [30] the test system is Rattus norvegicus. Nature of the data set: Cognitive enhancing effect in Wistar rat assessed as increase in time send on novel object at 1 to 10 mg/kg, po after 60 mins by novel object recognition test. The format is functional, organism-based. The method in brief: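 Novel object recognition in rats with 24-h delay procedure; 1, 3 and 10 mg/kg given orally in water for injection (2 mL/kg) 60 min before test; time exploring novel versus familiar object compared by paired t test, n = 8–10/group.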

In data set [31] the target is D(2) dopamine receptor (Homo sapiens) (UniProt P14416). Nature of the data set: Inhibition of dopamine D2 receptor at 10 uM. The method in brief: as §1
The target in data set [32] is T3, 5-hydroxytryptamine receptor 6 (Homo sapiens, UniProt P50406). Put plainly: Antagonist activity at human recombinant 5-HT6 receptor expressed in CHO cells assessed as inhibition of 5-HT-stimulated cAMP accumulation after 4 hrs by luciferase reporter gene assay. The format is functional, cell-based. The method, boiled down:
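Cell-based, non-radioactive reporter gene assay measuring antagonism of 5-HT-stimulated cAMP formation at human 5-HT6 receptor; IC50 and Kb values determined in duplicate.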
A general note: cAMP levels reflect the balance of adenylyl cyclase and phosphodiesterase activity.

For data set [33], the target named is T3, 5-hydroxytryptamine receptor 6. Put plainly: Displacement of [3H]LSD from human cloned 5-HT6 receptor expressed in HeLa cells after 1 hr by scintillation counter. The format is cell-based. In general terms: Loss of bound radioactivity is the signal in a displacement assay; it reports binding, not function.

The inhibition is the drop in the measured response relative to a control, in per cent. A high value points to strong suppression. The term half-life denotes the time in which the quantity being followed falls by half. A word on the Cmax: it is the highest concentration seen after dosing. The CL/F is the apparent clearance, not corrected for the fraction that reaches the circulation. In general, AUC refers to concentration integrated over time. A word on the bioavailability: it is dose-corrected exposure relative to a reference, in per cent. Broadly, the clearance is the rate of elimination divided by the concentration. Read a low clearance as a low capacity for elimination. What is called IC50 is the concentration at which inhibition is half-maximal. For orientation: Kb means the equilibrium dissociation constant of an antagonist, usually derived from a functional assay. By Ki is commonly meant the equilibrium dissociation constant of an inhibitor or competing ligand from its target. A low value points to higher affinity.

T3 sequence (P50406 whole entry): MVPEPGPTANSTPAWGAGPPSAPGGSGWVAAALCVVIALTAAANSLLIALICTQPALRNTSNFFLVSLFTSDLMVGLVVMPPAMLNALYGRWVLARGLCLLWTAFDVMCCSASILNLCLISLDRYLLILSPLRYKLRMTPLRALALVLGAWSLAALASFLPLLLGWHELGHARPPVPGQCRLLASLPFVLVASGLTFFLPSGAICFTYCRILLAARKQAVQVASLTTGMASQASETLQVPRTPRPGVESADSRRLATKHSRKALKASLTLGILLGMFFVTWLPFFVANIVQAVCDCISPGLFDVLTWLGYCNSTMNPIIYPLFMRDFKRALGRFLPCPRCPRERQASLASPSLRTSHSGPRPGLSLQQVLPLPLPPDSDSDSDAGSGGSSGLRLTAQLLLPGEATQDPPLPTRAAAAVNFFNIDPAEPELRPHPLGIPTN
Histamine H4 receptor (Homo sapiens), sequence (Q9H3N8 whole entry): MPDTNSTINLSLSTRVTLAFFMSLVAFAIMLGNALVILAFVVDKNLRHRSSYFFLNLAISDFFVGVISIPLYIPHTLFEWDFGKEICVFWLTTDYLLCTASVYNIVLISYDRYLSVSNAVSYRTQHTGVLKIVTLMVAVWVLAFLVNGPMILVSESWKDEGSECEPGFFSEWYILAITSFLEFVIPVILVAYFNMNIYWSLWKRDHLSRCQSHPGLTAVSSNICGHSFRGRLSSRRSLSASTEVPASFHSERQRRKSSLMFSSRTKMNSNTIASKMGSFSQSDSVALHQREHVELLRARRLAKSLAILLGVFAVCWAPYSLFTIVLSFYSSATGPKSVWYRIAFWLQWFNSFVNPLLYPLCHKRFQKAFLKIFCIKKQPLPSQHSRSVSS
Sodium-dependent serotonin transporter (Homo sapiens), sequence (P31645 whole entry, looked up): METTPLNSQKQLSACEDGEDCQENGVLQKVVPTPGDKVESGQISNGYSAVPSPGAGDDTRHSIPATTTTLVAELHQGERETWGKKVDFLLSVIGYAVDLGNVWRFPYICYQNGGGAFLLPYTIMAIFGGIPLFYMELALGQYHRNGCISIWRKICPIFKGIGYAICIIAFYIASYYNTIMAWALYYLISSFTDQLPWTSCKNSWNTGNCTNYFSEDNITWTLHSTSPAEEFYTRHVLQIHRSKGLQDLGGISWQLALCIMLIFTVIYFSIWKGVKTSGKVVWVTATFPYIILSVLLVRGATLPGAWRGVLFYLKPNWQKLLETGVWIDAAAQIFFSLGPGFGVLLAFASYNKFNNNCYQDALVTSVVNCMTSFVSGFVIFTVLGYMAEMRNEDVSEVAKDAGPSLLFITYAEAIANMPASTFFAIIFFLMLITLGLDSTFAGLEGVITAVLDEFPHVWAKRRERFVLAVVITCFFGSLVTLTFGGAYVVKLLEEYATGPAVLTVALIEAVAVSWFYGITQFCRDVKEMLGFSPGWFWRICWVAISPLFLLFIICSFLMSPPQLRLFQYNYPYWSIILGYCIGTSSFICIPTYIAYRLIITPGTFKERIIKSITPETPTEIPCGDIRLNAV
Sodium-dependent dopamine transporter (Homo sapiens), sequence (Q01959 whole entry): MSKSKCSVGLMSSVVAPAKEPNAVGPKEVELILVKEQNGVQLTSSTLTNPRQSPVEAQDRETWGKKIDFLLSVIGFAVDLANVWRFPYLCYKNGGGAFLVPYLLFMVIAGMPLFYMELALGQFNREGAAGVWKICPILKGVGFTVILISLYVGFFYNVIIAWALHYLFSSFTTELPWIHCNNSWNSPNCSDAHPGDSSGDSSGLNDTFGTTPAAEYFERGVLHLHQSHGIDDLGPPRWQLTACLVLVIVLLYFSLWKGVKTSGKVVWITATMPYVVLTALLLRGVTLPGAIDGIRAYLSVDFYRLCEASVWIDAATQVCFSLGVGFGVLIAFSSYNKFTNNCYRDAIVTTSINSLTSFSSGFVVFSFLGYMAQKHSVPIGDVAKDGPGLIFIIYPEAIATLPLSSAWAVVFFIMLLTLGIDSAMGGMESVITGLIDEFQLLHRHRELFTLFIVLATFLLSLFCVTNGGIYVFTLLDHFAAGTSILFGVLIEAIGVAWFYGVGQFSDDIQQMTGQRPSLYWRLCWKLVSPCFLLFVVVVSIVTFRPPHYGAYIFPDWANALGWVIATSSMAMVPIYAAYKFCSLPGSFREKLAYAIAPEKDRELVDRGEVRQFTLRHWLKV
CYP2C19, sequence (P33261 whole entry): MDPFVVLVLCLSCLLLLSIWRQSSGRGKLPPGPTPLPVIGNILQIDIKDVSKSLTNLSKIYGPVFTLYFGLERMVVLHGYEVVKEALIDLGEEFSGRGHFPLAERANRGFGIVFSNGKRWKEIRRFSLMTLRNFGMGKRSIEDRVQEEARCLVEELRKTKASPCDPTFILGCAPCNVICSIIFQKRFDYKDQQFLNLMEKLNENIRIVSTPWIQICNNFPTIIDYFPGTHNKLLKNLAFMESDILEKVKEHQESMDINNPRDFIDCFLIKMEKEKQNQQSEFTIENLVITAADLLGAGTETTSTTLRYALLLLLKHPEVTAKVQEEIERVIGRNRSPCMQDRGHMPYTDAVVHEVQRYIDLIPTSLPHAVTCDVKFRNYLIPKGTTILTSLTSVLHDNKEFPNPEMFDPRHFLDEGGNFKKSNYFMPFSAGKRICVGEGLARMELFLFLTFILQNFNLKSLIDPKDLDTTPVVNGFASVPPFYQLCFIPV
CYP3A4, sequence (P08684 whole entry): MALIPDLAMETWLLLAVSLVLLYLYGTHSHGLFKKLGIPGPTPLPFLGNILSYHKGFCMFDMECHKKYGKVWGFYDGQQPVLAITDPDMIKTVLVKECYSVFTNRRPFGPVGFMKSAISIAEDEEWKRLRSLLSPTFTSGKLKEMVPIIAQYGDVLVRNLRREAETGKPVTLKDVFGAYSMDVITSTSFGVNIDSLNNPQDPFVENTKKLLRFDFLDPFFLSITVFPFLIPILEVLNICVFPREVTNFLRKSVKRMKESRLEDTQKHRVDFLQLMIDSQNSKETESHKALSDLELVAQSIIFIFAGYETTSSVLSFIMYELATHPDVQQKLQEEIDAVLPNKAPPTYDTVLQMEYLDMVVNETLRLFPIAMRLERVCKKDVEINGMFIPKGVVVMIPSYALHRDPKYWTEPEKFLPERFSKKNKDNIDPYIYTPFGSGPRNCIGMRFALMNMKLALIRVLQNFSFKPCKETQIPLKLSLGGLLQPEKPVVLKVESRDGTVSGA

`COc1ccc2c(c1)c1c(n2S(=O)(=O)c2ccccc2)CCC(N(C)C)C1` (racemic): the inhibition in data set [1] was 6.23%; in data set [2] it was 5.21%; in data set [4] it was 0%; in data set [5], 28.3%; in [8], 13.9%; in data set [11], 1.48%. Further, the inhibition in data set [14] was determined as 11%; in data set [15], 46.7%; in data set [17] it was 5.26%; in [20] it was 43.1%; in data set [22], 3.35%; in [23], 22.8%. Also, the inhibition is 32.7% in data set [25], 2.52% in [26], 8.15% in data set [28] and 51.3% in data set [31]. Moreover, the results for the half-life in data set [3] and in [24] were 7.67 h and 3.86 h, respectively. In addition, the Vd came out at 24.3 L/kg in data set [6] and 21.95 L/kg in the data set on Rattus norvegicus [27]. In addition, the Cmax in data set [7] came to 90 ng/mL; in data set [13], 928 ng/mL. The inhibition at 3 µM is 50% on CYP2D6, 50% against CYP2C19 and 10% against CYP3A4. The compound also registered a CL/F in data set [9] of 331 mL/min/kg. For the same compound, the figures for the AUC in data set [10] and in data set [12] were 544 ng·h/mL and 2120 ng·h/mL, respectively. The Kp in [16] came out at 7.6. Besides, the results for the metabolised in data set [18] and in data set [29] were 49% and 74%, respectively. The compound also gave a bioavailability in [19] of 26%. In data set [21], this compound gave a clearance of 73.8 mL/min/kg. For the same compound, the result with Rattus norvegicus [30] was Active. For the same compound, the IC50 in data set [32] came to 457 nM. For the same compound, the Kb in data set [32] was 4.7 nM.
Compound `NC1CCc2[nH]c3ccc(S(=O)(=O)c4ccccc4)cc3c2C1` (configuration not stated) showed a Ki in [33] of 58 nM.
